Measured values reported in ChEMBL document CHEMBL5543129, “Peptide Inhibitor Targeting the Extraterminal Domain in BRD4 Potently Suppresses Breast Cancer Both In Vitro and In Vivo” (J Med Chem, 2024).
Calls of active or inactive are those of the source. Square brackets hold non-standard residues; d marks the D form. Peptide text beside a SMILES is read from it. Hyp = O=C(O)[C@@H]1C[C@@H](O)CN1; Ahx = NCCCCCC(=O)O

What was measured:
[1] = Toxicity in BALB/c mouse xenografted with human […] assessed as body weight loss at 25 mg/kg, ip administered every 2 days; assay type: organism-based; conditions: in vivo, 48 h
Outline: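 Female BALB/c nude mice (4–6 weeks) received 5 × 10^6 MCF7 cells sc in PBS, with estrogen (E2, 10–2 M) brushed on the neck every 2 days. Mice were randomized at about 50 mm3 tumor volume. Peptide in normal saline was given ip at 25 mg/kg every 2 days. Body weight was monitored.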

MCF7 [2] = assay: Downregulation of c-Myc gene expression in human MCF7 cells at 10 uM incubated for 6 hrs by RT-qPCR analysis; assay type: functional, cell-based
Outline: (§1)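 Cells treated with peptide (10 μM) for 6 h; c-Myc, N-myc and CCND1 mRNA measured by RT-qPCR. Three biological repeats.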

MDA-MB-231 [3] = assay: Downregulation of c-Myc gene expression in human MDA-MB-231 cells at 10 uM incubated for 6 hrs by RT-qPCR analysis; assay type: functional, cell-based; outline: as §1
MDA-MB-231 [4] = assay: Downregulation of CCND1 gene expression in human MDA-MB-231 cells at 10 uM incubated for 6 hrs by RT-qPCR analysis; assay type: functional, cell-based; outline: as §1
[5] = Downregulation of BRD4 protein expression in human MCF7 cells assessed as fold change in remaining BRD4 level at 10 uM incubated for 24 hrs by immunoblotting analysis (reference value: 1); assay type: functional
Outline: (§2)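 Cells treated with peptide (10 μM) for 24 h. Lysates in Tris/NaCl/EDTA/1% Triton X-100, run on 10% SDS-PAGE and immunoblotted with ECL detection. β-actin as loading control. Three repeats, quantified against untreated cells.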

[6] = Downregulation of JMJD6 protein expression in human MCF7 cells assessed as fold change in remaining JMJD6 level at 10 uM incubated for 24 hrs by immunoblotting analysis (reference value: 1); assay type: functional; outline: as §2
Mus musculus [7] = assay: Downregulation of c-Myc mRNA expression in BALB/c mouse tumor xenografted with human MCF7 cells at 25 mg/kg, ip administered every 2 days by RT-qPCR analysis; assay type: functional, organism-based
Outline: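 Female BALB/c nude mice (4–6 weeks) implanted subcutaneously with 5 × 10^6 cells in PBS. For MCF7 grafts, estrogen (E2, 10–2 M) is brushed on every 2 days. Treatment starts at ~50 mm3 after randomization, with peptide in normal saline ip every 2 days. Tumour mRNA is measured by RT-qPCR.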

Mus musculus [8] = assay: Downregulation of N-myc mRNA expression in BALB/c mouse tumor xenografted with human MDA-MB-231 cells at 25 mg/kg, ip administered every 2 days by RT-qPCR analysis; assay type: functional, organism-based
MCF7 [9] = assay: Inhibition of colony formation in human MCF7 cells at 10 uM incubated for 2 weeks in presence of 5 uM JQ1 by crystal violet staining based assay; assay type: functional, cell-based
Outline: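 Cells are seeded at 1 × 10^3/well and treated with peptide (10 μM) for 2 weeks, alone or with JQ1 5 μM, iJMJD6 10 μM, ICI 2.5 μM, or tamoxifen 3 μM (tamoxifen-resistant lines). Colonies are stained with crystal violet, dissolved in 10% acetic acid, and read at 590 nm. Three biological repeats.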

MDA-MB-231 [10] = assay: Inhibition of cell migration in human MDA-MB-231 cells at 10 uM incubated for 12 hrs by inverted microscopic assay; assay type: functional, cell-based
Outline: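 Cells are seeded at 5 × 10^5/well and scratched at 80–90% confluence. They are kept in serum-free medium with peptide (10 μM); partner agents are JQ1 5 μM, iJMJD6 10 μM, or ICI 2.5 μM. Wound area is imaged by inverted microscope at 0 and 12 or 24 h. Wound closure % = (A0−A1)/A0 × 100. Three biological repeats.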

[11] = Toxicity in BALB/c mouse xenografted with human MCF7 cells assessed as change in lung morphology at 12.5 mg/kg, ip administered every 2 days in presence of 50 mg/kg JQ1; assay type: organism-based; conditions: in vivo, 48 h
[12] = Toxicity in BALB/c mouse xenografted with human MDA-MB-231 cells assessed as change in liver morphology at 12.5 mg/kg, ip administered every 2 days in presence of 50 mg/kg JQ1; assay type: organism-based; conditions: in vivo, 48 h
Outline: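 Female BALB/c nude mice (4–6 weeks) carried sc MDA-MB-231 xenografts (5 × 10^6 cells) and were randomized at about 50 mm3. Peptide (12.5 mg/kg ip in saline) and JQ1 (50 mg/kg ip, DMSO/10% HPBCD 1:10) were given every 2 days, alone or combined. Body weight was recorded, and heart, liver, spleen, lung and kidney morphology and weight were assessed.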

MDA-MB-231 [13] = assay: Antiproliferative activity against human MDA-MB-231 cells at 10 uM incubated for 1 week in presence of JMJD6 inhibitor by CellTiter 96 Aqueous One Solution based assay; assay type: functional, cell-based; conditions: time 1.0 weeks
Outline: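 Cells seeded at 2 × 10^3/well and treated with peptide (10 μM) alone or combined with JQ1 (5 μM), iJMJD6 (10 μM) or ICI (2.5 μM), as the line states. Viability read by MTS reagent, 1 h at 37 °C, A490. Three biological repeats.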

MCF7 [14] = assay: Antitumor activity against human MCF7 cells xenografted in BALB/c nude mouse assessed as reduction in tumor weight at 12.5 mg/kg, ip administered every 2 days in presence of 12.5 mg/kg JMJD6 inhibitor; assay type: functional, organism-based
Outline: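 Female BALB/c nude mice given 5 × 10^6 cells sc (MCF7 mice with E2 10^-2 M every 2 days), randomised at ~50 mm3. Peptide 12.5 mg/kg ip (saline) every 2 days, plus JQ1 50 mg/kg ip (DMSO/10% HPBCD 1:10) every 2 days or iJMJD6 12.5 mg/kg ip (DMSO/PBS 1:20). Caliper volume every 2 days; tumours weighed at the end.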

MCF7 [15] = assay: Antitumor activity against human MCF7 cells xenografted in BALB/c nude mouse assessed as reduction in tumor volume at 12.5 mg/kg, ip administered every 2 days in presence of 2.5 mg/kg fulvestrant; assay type: functional, organism-based
Outline: (§3)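 MCF7 xenografts in female BALB/c nude mice on E2 (10^-2 M, every 2 days), randomised at ~50 mm3. Peptide 12.5 mg/kg ip every 2 days with fulvestrant 2.5 mg/kg sc (DMSO/corn oil 1:10) every 6 days. Caliper volume (1/2 × L × W²); tumours weighed at the end.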

MCF7 [16] = assay: Antitumor activity against human MCF7 cells xenografted in BALB/c nude mouse assessed as reduction in tumor weight at 12.5 mg/kg, ip administered every 2 days in presence of 2.5 mg/kg fulvestrant; assay type: functional, organism-based; outline: as §3
T47D = assay: Antiproliferative activity against human T47D cells at 10 uM incubated for 1 week in presence of tamoxifen by CellTiter 96 Aqueous One Solution based assay; assay type: functional, cell-based; conditions: time 1.0 weeks
Outline: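 Tamoxifen-resistant MCF7 or T47D cells treated with peptide (10 μM) or tamoxifen (3 μM), alone or combined. Viability read by MTS reagent, 1 h at 37 °C, A490.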

[17] = Downregulation of CCND1 protein expression in BALB/c mouse tumor xenografted with human MCF7 cells assessed as fold change in remaining CCND1 level at 25 mg/kg, ip administered every 2 days by immunoblotting analysis; assay type: functional
Outline: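 Tumours taken from xenograft mice dosed with peptide at 25 mg/kg ip every 2 days. […] Three repeats.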

CC[C@H](C)[C@H](NC(=O)[C@H](Cc1ccc(O)cc1)NC(=O)[C@@H]1C[C@@H](O)CN1C(=O)[C@H](C)NC(=O)[C@@H](NC(=O)CCCCCNC(=O)[C@H](CCC(=O)O)NC(=O)CNC(=O)[C@H](CS)NC(=O)[C@H](CCCCN)NC(=O)[C@H](Cc1ccccc1)NC(=O)[C@H](CCCCN)NC(=O)[C@H](CCC(N)=O)NC(=O)[C@H](CC(N)=O)NC(=O)[C@H](CCCNC(=N)N)NC(=O)[C@H](CCCNC(=N)N)NC(=O)[C@H](CCCNC(=N)N)NC(=O)[C@H](CCCNC(=N)N)NC(=O)[C@H](CCC(N)=O)NC(=O)[C@H](CCCNC(=N)N)NC(=O)[C@H](CCCNC(=N)N)NC(=O)[C@H](CCCCN)NC(=O)[C@H](CCCCN)NC(=O)[C@H](CCCNC(=N)N)NC(=O)CNC(=O)[C@@H](N)Cc1ccc(O)cc1)[C@@H](C)CC)C(=O)O (H-YGRKKRRQRRRRNQKFKCGE[Ahx]IA[Hyp]YI-OH)
Non-Toxic: Activity [1] | Activity [11] | Activity [12]
0.63: fold change (FC) [5]
active: Activity (MCF7 [2]) | Activity (MDA-MB-231 [3]) | Activity (MDA-MB-231 [4]) | Activity (Mus musculus [7]) | Activity (Mus musculus [8]) | inhibition (MCF7 [9]) | inhibition (MDA-MB-231 [10]) | Activity (MDA-MB-231 [13]) | Activity (MCF7 [14]) | Activity (MCF7 [15]) | Activity (MCF7 [16]) | Activity (T47D)
0.09: fold change (FC) [17]
0.5: fold change (FC) [6]

H-YGRKKRRQRRRRNQKFKCGE-OH
Non-Toxic: Activity [1] | Activity [11] | Activity [12]
active: Activity (MCF7 [2]) | Activity (MDA-MB-231 [3]) | Activity (MDA-MB-231 [4]) | Activity (Mus musculus [7]) | Activity (Mus musculus [8]) | inhibition (MCF7 [9]) | inhibition (MDA-MB-231 [10]) | Activity (MDA-MB-231 [13]) | Activity (MCF7 [14]) | Activity (MCF7 [15]) | Activity (MCF7 [16]) | Activity (T47D)
0.11: fold change (FC) [17]
0.91: fold change (FC) [6]
1.14: fold change (FC) [5]
